This note sets out measurements from ChEMBL document CHEMBL4152257, “Discovery of novel β-carboline/acylhydrazone hybrids as potent antitumor agents and overcome drug resistance” (Eur J Med Chem, 2018).

The subject of one series is A2780/Taxol. The series can be described thus: Antiproliferative activity against human A2780T cells after 48 to 72 hrs by MTT assay. It is filed as functional, cell-based. In a few lines:
(§1)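 Cells in log phase seeded and allowed to adhere, then exposed to graded compound concentrations for 48 h or 72 h; MTT added for a further 2-3 h, formazan dissolved in DMSO. IC50 taken from dose-response curves; mean ± SD of at least three independent experiments.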

The nature of series [1]: Resistance index, ratio of IC50 for human A2780T cells to IC50 for human A2780S cells. The format is functional.
For a further series, the system named is A549/TR. The experiment in a line: Antiproliferative activity against human A549/TR cells after 48 to 72 hrs by MTT assay. It is filed as functional, cell-based. In a few lines:
as §1

The nature of series [2]: Resistance index, ratio of IC50 for human A549/TR cells to IC50 for human A549 cells. It is filed as functional.
For the next series, the system named is A2780S. The series can be described thus: Antiproliferative activity against human A2780S cells after 48 to 72 hrs by MTT assay. It is filed as functional, cell-based. In a few lines:
as §1

In a further series the test system is A549. The experiment in a line: Antiproliferative activity against human A549 cells after 48 to 72 hrs by MTT assay. It is filed as functional, cell-based. In a few lines:
as §1

The next series has as its system Mus musculus. The series can be described thus: Toxicity in athymic nude Balb/C mouse xenografted with human H460 cells assessed as body weight loss at 30 mg/kg, ip administered once per week measured every 2 days. The format is organism-based. The following applies: in vivo, 48 h. In a few lines: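 Nude mice, 5-to-6-week-old females, given 5 × 10^6 H460 cells sc in right flank in HBSS; at 100 mm3 tumour volume randomized, 6 per group. Vehicle; oral 100 mg/kg three times weekly; or ip 30 mg/kg once weekly. Toxicity signs and mortality observed daily; body weight measured every 2 days.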

Another series relates to NCI-H460. The series can be described thus: Antitumor activity against human H460 cells xenografted in athymic nude Balb/C mouse assessed as tumor growth inhibition at 30 mg/kg, ip administered once per week measured every two days relative to control. The following applies: 48 h, read-out: TGI. It is filed as functional. In a few lines: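 Nude mice (5-6 weeks old, female) implanted sc in right flank with 5 × 10^6 H460 cells in HBSS; at 100 mm3 tumours, randomised 6 per group to vehicle, oral 100 mg/kg three times weekly, or ip 30 mg/kg once weekly. Tumour volume by caliper every 2 days as (π/6) × length × width²; body weight recorded; inhibition from tumour weights versus control.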

Bounds are passed on as bounds.

As for `CC[C@]1(O)C[C@@H]2CN(CCc3c([nH]c4ccccc34)[C@@](C(=O)OC)(c3cc4c(cc3OC)N(C)[C@H]3[C@@](O)(C(=O)OC)[C@H](OC(C)=O)[C@]5(CC)C=CCN6CC[C@]43[C@@H]65)C2)C1` [VINBLASTINE], the IC50 in the series with A2780/Taxol worked out at 16.9 µM; in the series with A549/TR it was 248 nM; in the series on A2780S, 15.7 nM; with A549 it was 19.5 nM. Besides, the entries for the “Ratio IC50” value in series [1] and in series [2] were 1073.76 and 12.72, respectively.

As to `CC(=O)O[C@H]1C(=O)[C@@]2(C)[C@H]([C@H](OC(=O)c3ccccc3)[C@]3(O)C[C@H](OC(=O)[C@H](O)[C@@H](NC(=O)c4ccccc4)c4ccccc4)C(C)=C1C3(C)C)[C@]1(OC(C)=O)CO[C@@H]1C[C@@H]2O` [PACLITAXEL], the Activity in the series on Mus musculus is on record as less than 5%. Besides, the IC50 with A2780/Taxol is 73 µM; with A549/TR, 759 nM; in the series on A2780S, 18.9 nM; in the series on A549 it was 23.2 nM. Moreover, the “Ratio IC50” value in series [1] was 3852.53; in series [2] it was 32.76. In addition, in the series with NCI-H460, the inhibition in vivo at 30 mg/kg was determined as 65.2%.
